Experimental data gathered from unrelated publications.
Protocols differ between the studies behind these lines.
Target: Casein kinase I isoform gamma-2 (CSNK1G2, Homo sapiens, UniProt P78368)

Structure (SMILES) | assay | setting | quantity | value
C[C@H]1CC[C@H](n2c3cnccc3c3cnc(Nc4ccc5c(n4)CCN(C(=O)CO)C5)nc32)CC1 | cell-free assay | 1 µM | remaining signal | 98%
CC(C)S(=O)(=O)c1ccc2nccc(Nc3ccc4sc(C5CCCC5)nc4c3)c2c1 | enzyme activity, inhibitor | 1 µM | activity vs control | 100%
CC#CC(=O)N1CCC[C@H]1c1nc(-c2ccc(C(=O)Nc3ccccn3)cc2)c2c(N)nccn12 | enzyme activity, inhibitor | 1 µM | inhibition | 9%
N#Cc1ccc(NC(=O)Nc2ccccc2)cc1 | cell-free assay, competition with immobilised ligand | 25 µM | remaining binding | 100%
CCCCC(=O)Nc1ccc(-c2ccc3ncn(CCC)c(=O)c3c2)cn1 | binding, competition with immobilised ligand | 0.5 µM | remaining binding | 91%
CN1CCN(C(=O)c2ccc(NC(=O)Nc3ccc(N(C)c4ccnc(Nc5ccc(CS(C)(=O)=O)cc5)n4)cc3)cc2)CC1 | binding | 1 µM | remaining binding | 100%
C#Cc1cnc(Nc2ccnc(CO)c2)nc1Nc1ccccc1S(C)(=O)=NC#N (stereo not drawn) | cell-free assay | 1 µM | remaining signal | 65%
Cc1cc(O)c(-c2ccc([C@@H](C)CN(C)C)cc2)c2c1[nH]c(=O)c1sccc12 | enzyme activity, inhibitor | 0.1 µM | inhibition | -6.66%
COc1ccc2oc(-c3ccc4nc(N)oc4c3)c/c(=N\c3ccccc3NC(=O)CCN)c2c1 | binding | 1 µM | remaining binding | 95%
C1=C/COCc2cc(ccc2OCCN2CCCC2)Nc2nccc(n2)-c2cccc(c2)COC/1 | cell-free assay | 0.1 µM | remaining signal | 92%
CO[C@@H]1[C@H](N(C)C(=O)c2ccccc2)C[C@H]2O[C@]1(C)n1c3ccccc3c3c4c(c5c6ccccc6n2c5c31)C(=O)NC4 | enzyme activity, inhibitor | 1 µM | inhibition | 4%
N#Cc1ccc2nc(Nc3ccc(N4CCOCC4)c(Cl)c3)[nH]c2c1 | thermal stability, DSF | 30 µM | ΔTm | 3.6 °C
